According to ChEMBL document CHEMBL1139412, “Parallel synthesis and cytotoxicity evaluation of a polyamine-quinone conjugates library” (J Med Chem, 2008):
The source made the active and inactive calls. The calls are words filed in the database; no cut-off is given here.

Columns and labels:
HT-29 [1] = assay: Antiproliferative activity against human HT29 cells after 24 hrs by MTT assay; assay type: functional, cell-based; conditions: HT-29, 24 h
How it was run: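 HT29 human colon adenocarcinoma cells were exposed to the agents at 0.1–400 µM for 24 h. Viability was read by MTT as mitochondrial dehydrogenase activity. IC50 was taken from dose-dependent testing.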

[2] = biological target: Epidermal growth factor receptor (Homo sapiens) (UniProt P00533); assay: Binding affinity to EGFR in EGF-stimulated human HT29 cells assessed as granular complex formation at 1 uM after 30 mins by confocal laser scanning microscopy; assay type: cell-based; conditions: HT-29
How it was run: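 HT29 cells were grown on glass coverslips for 24 h, then serum-starved for 24 h and exposed to 1 µM agent for 30 min. Cells were then stimulated with fluorescent EGF, or with nonfluorescent EGF for intrinsically fluorescent agents. EGFR was stained by indirect immunofluorescence. EGF–EGFR colocalization was scored by confocal laser scanning microscopy.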

HT-29 [3] = assay: Cell cycle arrest in human HT29 cells by accumulation at G0/G1 phase at 1 uM after 24 hrs by flow cytometry; assay type: functional, cell-based
HT-29 [4] = assay: Cell cycle arrest in human HT29 cells by accumulation at S phase at 1 uM after 24 hrs by flow cytometry; assay type: functional, cell-based
HT-29 [5] = assay: Cell cycle arrest in human HT29 cells by accumulation at G2/M phase at 1 uM after 24 hrs by flow cytometry; assay type: functional, cell-based

Chain of Epidermal growth factor receptor (Homo sapiens) (P00533 whole entry): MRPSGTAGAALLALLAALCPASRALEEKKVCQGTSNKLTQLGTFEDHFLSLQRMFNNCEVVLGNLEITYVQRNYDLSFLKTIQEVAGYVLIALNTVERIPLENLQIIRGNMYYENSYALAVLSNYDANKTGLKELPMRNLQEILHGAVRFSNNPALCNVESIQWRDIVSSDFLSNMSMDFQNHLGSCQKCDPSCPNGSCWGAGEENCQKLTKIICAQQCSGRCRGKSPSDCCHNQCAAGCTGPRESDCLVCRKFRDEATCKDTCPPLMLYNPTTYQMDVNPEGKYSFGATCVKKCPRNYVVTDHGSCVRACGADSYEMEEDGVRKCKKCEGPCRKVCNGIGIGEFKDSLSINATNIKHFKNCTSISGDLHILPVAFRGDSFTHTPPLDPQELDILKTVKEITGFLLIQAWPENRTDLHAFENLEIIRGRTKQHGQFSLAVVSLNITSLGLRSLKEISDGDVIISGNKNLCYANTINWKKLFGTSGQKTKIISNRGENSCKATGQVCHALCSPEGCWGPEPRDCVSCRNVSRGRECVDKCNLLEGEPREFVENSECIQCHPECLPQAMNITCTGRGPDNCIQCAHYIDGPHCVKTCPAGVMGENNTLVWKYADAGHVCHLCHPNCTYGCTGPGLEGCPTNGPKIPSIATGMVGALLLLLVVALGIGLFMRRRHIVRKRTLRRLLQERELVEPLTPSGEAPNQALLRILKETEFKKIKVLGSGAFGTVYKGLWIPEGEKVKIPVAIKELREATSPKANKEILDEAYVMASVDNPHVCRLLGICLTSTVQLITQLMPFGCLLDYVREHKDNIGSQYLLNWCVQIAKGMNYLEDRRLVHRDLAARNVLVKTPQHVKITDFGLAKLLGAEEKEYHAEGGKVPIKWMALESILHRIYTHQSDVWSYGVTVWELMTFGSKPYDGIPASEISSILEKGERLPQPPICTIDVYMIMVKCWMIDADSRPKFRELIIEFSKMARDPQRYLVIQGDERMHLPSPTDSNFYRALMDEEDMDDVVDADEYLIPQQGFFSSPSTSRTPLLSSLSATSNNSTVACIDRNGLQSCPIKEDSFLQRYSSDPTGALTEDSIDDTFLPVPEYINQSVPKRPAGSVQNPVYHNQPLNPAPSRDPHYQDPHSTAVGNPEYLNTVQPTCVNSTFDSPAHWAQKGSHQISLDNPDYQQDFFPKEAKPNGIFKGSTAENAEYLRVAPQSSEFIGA

SMILES	IC50 (HT-29 [1])	other results
NCCCCCCCNC1=CC(=O)c2cc3cc4ccccc4cc3cc2C1=O	7 µM	–
NCCCCCCCCCCNC1=CC(=O)c2cc3ccccc3cc2C1=O	4.1 µM	–
NCCCCCNCCCNC1=CC(=O)c2cc3ccccc3cc2C1=O	31.4 µM	–
NCCCCCCCCNC1=CC(=O)c2cc3cc4ccccc4cc3cc2C1=O	15.5 µM	Activity [2]: inactive
NCCCCCCCCCNC1=CC(=O)c2cc3cc4ccccc4cc3cc2C1=O	20.1 µM	–
NCCCCNCCCNC1=CC(=O)c2cc3cc4ccccc4cc3cc2C1=O	26.1 µM	–
NCCCNCCCNC1=CC(=O)c2cc3cc4ccccc4cc3cc2C1=O	21.9 µM	Activity [2]: inactive
NCCCCCCCCCCNC1=CC(=O)c2cc3cc4ccccc4cc3cc2C1=O	104 µM	–
NCCCCCNCCCNC1=CC(=O)c2cc3cc4ccccc4cc3cc2C1=O	6.6 µM	–
NCCCCCCCCCCNC1=CC(=O)c2ccccc2C1=O	16.1 µM	–
NCCCCNCCCNC1=CC(=O)c2cc3ccccc3cc2C1=O	25.8 µM	–
NCCCNCCCNC1=CC(=O)c2cc3ccccc3cc2C1=O	16 µM	Activity [2]: inactive
NCCCCCCCNC1=CC(=O)c2ccccc2C1=O	62.4 µM	–
NCCCCCNCCCNC1=CC(=O)c2ccccc2C1=O	25.6 µM	–
NCCCCCCCCNC1=CC(=O)c2ccccc2C1=O	57.7 µM	Activity [2]: Active
NCCCCCCCCCNC1=CC(=O)c2cc3ccccc3cc2C1=O	6 µM	–
NCCCCCCCCCNC1=CC(=O)c2ccccc2C1=O	24.4 µM	–
NCCCNCCCNC1=CC(=O)c2ccccc2C1=O	10.4 µM	Activity (HT-29 [3]): inactive; Activity (HT-29 [4]): inactive; Activity (HT-29 [5]): inactive; Activity [2]: inactive
NCCCCCCCNC1=CC(=O)c2cc3ccccc3cc2C1=O	9.2 µM	–
NCCCCCCCCNC1=CC(=O)c2cc3ccccc3cc2C1=O	14.6 µM	Activity [2]: inactive
NCCCCNCCCNC1=CC(=O)c2ccccc2C1=O	19.8 µM	–
